Values after ≈ are worked out from the molar mass of the structure shown.
What was measured:
Type in all cases: functional
Staphylococcus aureus [1] = assay: In vitro antibacterial activity against methicillin resistant Staphylococcus aureus (MRSA) ATCC 33591
Enterococcus faecium = assay: In vitro antibacterial activity against Vancomycin-susceptible Enterococcus faecium BM4147.1
Outline: (§1)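 MICs by NCCLS broth dilution guidelines, modified by adding 0.02% bovine serum albumin to the growth medium; purified, resynthesized compounds tested against the expanded bacterial panel.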

Enterococcus faecalis = assay: In vitro antibacterial activity against Vancomycin-resistant Enterococcus faecalis ATCC 51299
Staphylococcus aureus [2] = assay: In vitro antibacterial activity against methicillin sensitive Staphylococcus aureus ATCC 25923; outline: as §1

Row | Structure (SMILES) | MIC (Staphylococcus aureus [1]) [µg/mL] | MIC (Enterococcus faecium) [µg/mL] | MIC (Enterococcus faecalis) [µg/mL] | MIC (Staphylococcus aureus [2]) [µg/mL]
1 | CNC(=O)C[C@@H]1NC(=O)c2csc(n2)-c2ccc(-c3nc(C(=O)NCCN=C(N)N)cs3)nc2-c2csc(n2)-c2csc(n2)C(C(O)c2ccccc2)NC(=O)CNC(=O)c2nc(sc2COC)[C@H](C(C)C)NC(=O)c2nc1sc2C (stereo not given in full) | 8 (≈ 6.61 µM) | 8 (≈ 6.61 µM) | 8 (≈ 6.61 µM) | 4 (≈ 3.31 µM)
2 | CNC(=O)C[C@@H]1NC(=O)c2csc(n2)-c2ccc(-c3nc(C(=O)NCCNCCO)cs3)nc2-c2csc(n2)-c2csc(n2)C(C(O)c2ccccc2)NC(=O)CNC(=O)c2nc(sc2COC)[C@H](C(C)C)NC(=O)c2nc1sc2C (stereo not given in full) | 2 (≈ 1.65 µM) | 2 (≈ 1.65 µM) | 4 (≈ 3.3 µM) | 2 (≈ 1.65 µM)
3 | CNC(=O)C[C@@H]1NC(=O)c2csc(n2)-c2ccc(-c3nc(C(=O)N[C@@H](CCC(=O)O)C(=O)NCCCCCC(=O)O)cs3)nc2-c2csc(n2)-c2csc(n2)C(C(O)c2ccccc2)NC(=O)CNC(=O)c2nc(sc2COC)[C@H](C(C)C)NC(=O)c2nc1sc2C (stereo not given in full) | > 32 | – | – | > 32
4 | CNC(=O)C[C@@H]1NC(=O)c2csc(n2)-c2ccc(-c3nc(C(=O)NCC(O)CO)cs3)nc2-c2csc(n2)-c2csc(n2)C(C(O)c2ccccc2)NC(=O)CNC(=O)c2nc(sc2COC)[C@H](C(C)C)NC(=O)c2nc1sc2C (stereo not given in full) | 0.06 (≈ 0.0501 µM) | 0.015 (≈ 0.0125 µM) | 0.015 (≈ 0.0125 µM) | 0.125 (≈ 0.104 µM)
5 | CNC(=O)C[C@@H]1NC(=O)c2csc(n2)-c2ccc(-c3nc(C(=O)N[C@@H](CC(=O)O)C(=O)NCCCCCC(=O)O)cs3)nc2-c2csc(n2)-c2csc(n2)C(C(O)c2ccccc2)NC(=O)CNC(=O)c2nc(sc2COC)[C@H](C(C)C)NC(=O)c2nc1sc2C (stereo not given in full) | > 32 | – | – | > 32
6 | CNC(=O)C[C@@H]1NC(=O)c2csc(n2)-c2ccc(-c3nc(C(=O)N[C@@H](CC(=O)O)C(=O)N[C@@H](CC(=O)O)C(N)=O)cs3)nc2-c2csc(n2)-c2csc(n2)C(C(O)c2ccccc2)NC(=O)CNC(=O)c2nc(sc2COC)[C@H](C(C)C)NC(=O)c2nc1sc2C (stereo not given in full) | > 32 | – | – | > 32
7 | CNC(=O)C[C@@H]1NC(=O)c2csc(n2)-c2ccc(-c3nc(C(=O)N[C@@H](CCC(=O)O)C(=O)N4CCCC[C@H]4C(N)=O)cs3)nc2-c2csc(n2)-c2csc(n2)C(C(O)c2ccccc2)NC(=O)CNC(=O)c2nc(sc2COC)[C@H](C(C)C)NC(=O)c2nc1sc2C (stereo not given in full) | 4 (≈ 2.93 µM) | – | – | –
8 | CNC(=O)C[C@@H]1NC(=O)c2csc(n2)-c2ccc(-c3nc(C(=O)NCC[C@H](O)C(=O)O)cs3)nc2-c2csc(n2)-c2csc(n2)C(C(O)c2ccccc2)NC(=O)CNC(=O)c2nc(sc2COC)[C@H](C(C)C)NC(=O)c2nc1sc2C (stereo not given in full) | 2 (≈ 1.63 µM) | 0.03 (≈ 0.0245 µM) | 0.25 (≈ 0.204 µM) | 4 (≈ 3.26 µM)
9 | CNC(=O)C[C@@H]1NC(=O)c2csc(n2)-c2ccc(-c3nc(CNC(=O)NCC(O)CC(=O)O)cs3)nc2-c2csc(n2)-c2csc(n2)C(C(O)c2ccccc2)NC(=O)CNC(=O)c2nc(sc2COC)[C@H](C(C)C)NC(=O)c2nc1sc2C (stereo not given in full) | 8 (≈ 6.37 µM) | 2 (≈ 1.59 µM) | > 16 | 8 (≈ 6.37 µM)
10 | CNC(=O)C[C@@H]1NC(=O)c2csc(n2)-c2ccc(-c3nc(C(=O)NCCCC(=O)O)cs3)nc2-c2csc(n2)-c2csc(n2)C(C(O)c2ccccc2)NC(=O)CNC(=O)c2nc(sc2COC)[C@H](C(C)C)NC(=O)c2nc1sc2C (stereo not given in full) | 0.125 (≈ 0.103 µM) | 0.015 (≈ 0.0124 µM) | 0.03 (≈ 0.0248 µM) | 0.25 (≈ 0.207 µM)
11 | CNC(=O)C[C@@H]1NC(=O)c2csc(n2)-c2ccc(-c3nc(C(=O)NCC(O)C(=O)O)cs3)nc2-c2csc(n2)-c2csc(n2)C(C(O)c2ccccc2)NC(=O)CNC(=O)c2nc(sc2COC)[C@H](C(C)C)NC(=O)c2nc1sc2C (stereo not given in full) | 4 (≈ 3.3 µM) | 0.5 (≈ 0.412 µM) | 1 (≈ 0.825 µM) | 4 (≈ 3.3 µM)
12 | CNC(=O)C[C@@H]1NC(=O)c2csc(n2)-c2ccc(-c3nc(C(=O)NCC[N+]4([O-])CCOCC4)cs3)nc2-c2csc(n2)-c2csc(n2)C(C(O)c2ccccc2)NC(=O)CNC(=O)c2nc(sc2COC)[C@H](C(C)C)NC(=O)c2nc1sc2C (stereo not given in full) | 1 (≈ 0.798 µM) | 0.5 (≈ 0.399 µM) | 2 (≈ 1.6 µM) | 1 (≈ 0.798 µM)
13 | CNC(=O)C[C@@H]1NC(=O)c2csc(n2)-c2ccc(-c3nc(C(=O)NCCOCCO)cs3)nc2-c2csc(n2)-c2csc(n2)C(C(O)c2ccccc2)NC(=O)CNC(=O)c2nc(sc2COC)[C@H](C(C)C)NC(=O)c2nc1sc2C (stereo not given in full) | 0.06 (≈ 0.0495 µM) | 0.125 (≈ 0.103 µM) | 0.06 (≈ 0.0495 µM) | 0.25 (≈ 0.206 µM)
14 | CNC(=O)C[C@@H]1NC(=O)c2csc(n2)-c2ccc(-c3nc(C(=O)NCCC[N+]4([O-])CCOCC4)cs3)nc2-c2csc(n2)-c2csc(n2)C(C(O)c2ccccc2)NC(=O)CNC(=O)c2nc(sc2COC)[C@H](C(C)C)NC(=O)c2nc1sc2C (stereo not given in full) | 2 (≈ 1.58 µM) | 1 (≈ 0.789 µM) | 2 (≈ 1.58 µM) | 2 (≈ 1.58 µM)
15 | CNC(=O)C[C@@H]1NC(=O)c2csc(n2)-c2ccc(-c3nc(C(=O)NCCO)cs3)nc2-c2csc(n2)-c2csc(n2)C(C(O)c2ccccc2)NC(=O)CNC(=O)c2nc(sc2COC)[C@H](C(C)C)NC(=O)c2nc1sc2C (stereo not given in full) | 0.125 (≈ 0.107 µM) | 0.03 (≈ 0.0257 µM) | 0.03 (≈ 0.0257 µM) | 0.06 (≈ 0.0514 µM)
16 | CNC(=O)C[C@@H]1NC(=O)c2csc(n2)-c2ccc(-c3nc(C(=O)N4CC(C(N)=O)C4)cs3)nc2-c2csc(n2)-c2csc(n2)C(C(O)c2ccccc2)NC(=O)CNC(=O)c2nc(sc2COC)[C@H](C(C)C)NC(=O)c2nc1sc2C (stereo not given in full) | 0.06 (≈ 0.0497 µM) | – | – | –
17 | CNC(=O)C[C@@H]1NC(=O)c2csc(n2)-c2ccc(-c3nc(C(=O)N4CC(C(=O)N[C@H](CCC(=O)O)C(=O)O)C4)cs3)nc2-c2csc(n2)-c2csc(n2)C(C(O)c2ccccc2)NC(=O)CNC(=O)c2nc(sc2COC)[C@H](C(C)C)NC(=O)c2nc1sc2C (stereo not given in full) | > 32 | – | – | > 32
18 | CNC(=O)C[C@@H]1NC(=O)c2csc(n2)-c2ccc(-c3nc(C(=O)NCCC(=O)O)cs3)nc2-c2csc(n2)-c2csc(n2)C(C(O)c2ccccc2)NC(=O)CNC(=O)c2nc(sc2COC)[C@H](C(C)C)NC(=O)c2nc1sc2C (stereo not given in full) | 0.5 (≈ 0.418 µM) | 0.06 (≈ 0.0501 µM) | 0.06 (≈ 0.0501 µM) | 0.5 (≈ 0.418 µM)
19 | CNC(=O)C[C@@H]1NC(=O)c2csc(n2)-c2ccc(-c3nc(C(=O)NCCCCN=C(N)N)cs3)nc2-c2csc(n2)-c2csc(n2)C(C(O)c2ccccc2)NC(=O)CNC(=O)c2nc(sc2COC)[C@H](C(C)C)NC(=O)c2nc1sc2C (stereo not given in full) | 4 (≈ 3.23 µM) | 8 (≈ 6.46 µM) | 8 (≈ 6.46 µM) | 8 (≈ 6.46 µM)
20 | CNC(=O)C[C@@H]1NC(=O)c2csc(n2)-c2ccc(-c3nc(C(=O)NCCCCO)cs3)nc2-c2csc(n2)-c2csc(n2)C(C(O)c2ccccc2)NC(=O)CNC(=O)c2nc(sc2COC)[C@H](C(C)C)NC(=O)c2nc1sc2C (stereo not given in full) | 0.125 (≈ 0.104 µM) | 0.06 (≈ 0.0501 µM) | 0.125 (≈ 0.104 µM) | 0.125 (≈ 0.104 µM)
21 | CNC(=O)C[C@@H]1NC(=O)c2csc(n2)-c2ccc(-c3nc(C(=O)N[C@@H](CO)C(=O)N4CCC[C@H]4C(N)=O)cs3)nc2-c2csc(n2)-c2csc(n2)C(C(O)c2ccccc2)NC(=O)CNC(=O)c2nc(sc2COC)[C@H](C(C)C)NC(=O)c2nc1sc2C (stereo not given in full) | 0.25 (≈ 0.191 µM) | – | – | –
22 | CNC(=O)C[C@@H]1NC(=O)c2csc(n2)-c2ccc(-c3nc(C(=O)NCCN)cs3)nc2-c2csc(n2)-c2csc(n2)C(C(O)c2ccccc2)NC(=O)CNC(=O)c2nc(sc2COC)[C@H](C(C)C)NC(=O)c2nc1sc2C (stereo not given in full) | 1 (≈ 0.857 µM) | 2 (≈ 1.71 µM) | 2 (≈ 1.71 µM) | 2 (≈ 1.71 µM)
23 | CNC(=O)C[C@@H]1NC(=O)c2csc(n2)-c2ccc(-c3nc(C(=O)NCCN4CCOCC4)cs3)nc2-c2csc(n2)-c2csc(n2)C(C(O)c2ccccc2)NC(=O)CNC(=O)c2nc(sc2COC)[C@H](C(C)C)NC(=O)c2nc1sc2C (stereo not given in full) | 0.25 (≈ 0.202 µM) | 0.06 (≈ 0.0485 µM) | 0.06 (≈ 0.0485 µM) | 0.5 (≈ 0.404 µM)
